Source: PubChem (several laboratories)
This is a sample that favours compounds with a hit; in the whole collection about 11% have one here.
TNAP act DEA – human TNAP activation, intermediate phosphate acceptor; P05186; purified TNAP, CDP-star luminescence, 100 mM DEA, 30 min; hits give high values; scale: 0 levamisole-inhibited, 1 vehicle-only enzyme; activation factor at 20 µM; 64,000 tested, under 10 active;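 active = activation factor of at least 2 at 20 µM, relative to controls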
D1 allo mod – allosteric modulators of human D1 dopamine receptor; HEK293 D1, CRE-luciferase, dopamine EC30 potentiation; actives deviate in either direction; B-score at 10 µM; actives 5.9% (n = 58,000);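 active = luminescence count or its row- and column-corrected plate score outside the 99.7% band of the plate's sample wells, on either side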
M1 agonist – activates the M1 muscarinic receptor | CHO-M1 cells, Fluo-4 calcium fluorescence, agonist mode; hits give high values | B-score at 10 µM | actives 3% (n = 64,000);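 active = fluorescence rise, raw or as B-score row- and column-corrected plate score, outside the 99.7% band of its plate's samples, either direction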
M1 antag – blocks the rat M1 muscarinic receptor response to acetylcholine. CHO-M1 cells, Fluo-4 calcium, ACh EC80 antagonist mode; hits give low values. P08482. actives 3.4% (n = 64,000). B-score at 10 µM;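 active = calcium fluorescence response, raw or row-and-column corrected B-score, differing from the plate sample mean either way at a set confidence level, mostly lower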
S1P1 ag pot – activates or potentiates agonism at human S1P1 receptor. S1P1 CRE-bla cells, forskolin, beta-lactamase FRET, potentiator mode; S1P1 agonist co-added at EC20, 2 nM; 100% = saturating reference agonist, 0% = basal. activation, % at 9.5 µM. actives 0.57% (n = 56,000). AID 449;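 active = activation above a cutoff set at the mean activation of all tested compounds plus 3 SD, cut at about 54% in these data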;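 note: forskolin at 4 µM as EC80 and the EC20 agonist is SEW2871; 100% = SEW2871 at its EC100 plus forskolin at EC80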
Target sequence (P21453 whole entry, looked up): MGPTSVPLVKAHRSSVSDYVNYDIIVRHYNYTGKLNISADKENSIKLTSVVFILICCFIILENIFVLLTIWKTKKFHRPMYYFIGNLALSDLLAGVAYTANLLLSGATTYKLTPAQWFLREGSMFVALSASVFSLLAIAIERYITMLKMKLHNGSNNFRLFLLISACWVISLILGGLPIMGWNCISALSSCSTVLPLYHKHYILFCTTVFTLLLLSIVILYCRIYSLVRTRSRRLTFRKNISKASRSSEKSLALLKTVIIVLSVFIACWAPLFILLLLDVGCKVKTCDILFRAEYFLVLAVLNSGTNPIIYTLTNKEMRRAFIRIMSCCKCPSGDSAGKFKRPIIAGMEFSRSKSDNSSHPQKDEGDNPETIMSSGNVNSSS
S1P3 agonist – activates the human S1P3 receptor; Q99500; S1P3 NFAT-BLA reporter cells, agonism, FRET ratio; relative to 1 µM S1P, basal subtracted; activation, % at 4.5 µM; actives 0.1% (n = 60,000); AID 373;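 active = activation above the screen-wide mean plus 3 SD, cut at about 4.5% in these data, passing the limit was not always enough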
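Assay system: stable CHO line with human S1P3, Gα16, NFAT-BLA reporter; Detection: FRET β-lactamase substrate fluorescence, excitation 405 nm, 460/535 nm emission ratio, background-subtracted; Read-out: percent activation versus median 1 µM S1P response, basal-subtracted, per plate; Incubation: cells plated overnight, compound 4 h 37 °C, substrate 2 h RT.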
D1 mod confirm – D1 receptor (human) allosteric modulation, confirmed. shares compounds with D1 allo mod. HEK293 D1 CRE-luciferase, dopamine EC30 potentiation; hits give high values. luminescence at 10 µM. actives 88% (n = 2,200). AID 642;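 active = luminescence in either of two replicates above the same-plate mean plus 3 SD of the low-dose dopamine control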
D1 ag no DA – secondary test of D1 modulators: activity without dopamine; HEK293 D1 CRE-luciferase, luminescence, no dopamine; hits give high values; actives 0.8% (n = 1,900); AID 646; luminescence at 10 µM; shares compounds with D1 allo mod; in the data active = luminescence above about 3900
Isoprot counter – isoproterenol response counter-screen activity for D1 modulators. actives 63% (n = 2,200). luminescence at 10 µM. shares compounds with D1 allo mod. AID 647. HEK293 D1 CRE-luciferase, isoproterenol EC30 counter-screen; hits give high values;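 active = luminescence in either replicate above plate mean of wells with a partly effective reference agonist dose plus 3 SD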;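 note: isoproterenol raises cAMP through native beta-adrenoceptor Gs so signal bypasses D1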
* = called active by the depositor; . = no result given.

SMILES | TNAP act DEA | D1 allo mod | M1 agonist | M1 antag | S1P1 ag pot | S1P3 agonist | D1 mod confirm | D1 ag no DA | Isoprot counter
CC(=O)c1ccc(OCC(O)CN2CCN(Cc3ccccc3)CC2)cc1 (stereo not given) | 1 | -0.53 | 1.3 | 0.0054 | -18 | 0 | . | . | .
CCOC(=O)CCSc1nc(C)c2ccccc2n1 | 0.9 | 1.9* | -0.012 | -1.5 | -16 | 0 | 6200* | 1668 | 2904
COc1ccc(OC)c(C(=O)CSc2nnc(Cc3cccs3)n2C)c1 | 1 | 2.1 | -0.78 | -0.53 | -8 | 0 | . | . | .
CCCn1c2ccccc2c2nnc(SCC(=O)Nc3ncccn3)nc21 | 0.9 | 20* | -0.053 | -0.73 | -31 | 1 | 22748* | 1692 | 7964*
CN(C)c1cccc(C(=O)OCC(=O)NCC2CCCO2)c1 (stereo not given) | 1 | -0.28 | 0.079 | -0.079 | -1 | -2 | . | . | .
COCCN1CC(O)=C(c2nc3ccccc3c(=O)[nH]2)C1=N | 0.8 | 6.8* | -0.91 | 0 | -24 | 0 | 5256 | 1884 | 2836
CC(C)(C)C1=Nn2c(nnc2C2CCCCC2)SC1 | 0.9 | 24* | -0.46 | 0.0042 | -9 | -2 | 19908* | 1652 | 4100*
COc1ccc(S(=O)(=O)Nc2cccc(NC(C)=O)c2)cc1 | 0.9 | -0.28 | -0.34 | -0.16 | 2 | 0 | . | . | .
CCOC(=O)c1cc(C(=O)OCC)cc(-n2c(C)cc(C(=O)CN3CCOCC3)c2C)c1 | 1 | 4.9* | 0.12 | 1 | -17 | -1 | 7880* | . | 2504
C=C(C)C1Cc2nc(N)nc(C)c2C1 (stereo not given) | 1 | 14* | -0.87 | -1.1 | -16 | 0 | 14408* | 1772 | 4520*
CC1(C)Cc2c(C#N)c(SCCC#N)nc(N3CCOCC3)c2CS1 | 0.9 | 5.5* | 0.14 | 1.6 | 4 | 7 | 12904* | 1588 | 4280*
